These results are taken from publication PMC6366617 (Science (New York, N.Y.), 2019).

B1: sushi 1 domain of GABABR1a (Fc-tag enzymatically removed) (domain or fragment)
chain: TSEGCQIIHPPWEGGIRYRGLTRDQVKAINFLPVDYEIEYVCRGEREVVGPKVRKCLANGSWTDMDTPSRCVR

In test [1] the test system is cultured mouse hippocampal neurons (mEPSCs). The test is described as follows: mEPSC recording in cultured hippocampal neurons. It is filed as cell-based. The note with it: for effect on mEPSC frequency: acute application, Fc-tag enzymatically removed (ExD-AcD, sAPPαΔExD; n=17-20, N=3); for reduction of mEPSC frequency: P < 0.001, 12-17 DIV.
Test [2] deals with cultured mouse hippocampal neurons (mIPSCs). The test is described as follows: mIPSC recording in cultured hippocampal neurons. The class given is cell-based. The note with it: for reduction of mIPSC frequency: acute, P < 0.001. The method in brief:
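Mouse hippocampal neurons in culture (12–17 DIV) were recorded for miniature currents, and mIPSCs were separated from mEPSCs by their decay kinetics. Frequency was compared between baseline and acute application of 250 nM test protein, or of 30 μM baclofen as GABABR agonist reference. n is cells.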

A further test concerns GABABR1b. The test is described as follows: Cell-surface binding assay, GABABR1b-expressing HEK293T cells. The note with it: immunostaining, confocal, pDisplay vector, n=24. The method in brief: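 Fc-tagged test protein, affinity-purified from transfected HEK293T supernatants, was applied to HEK293T cells displaying the receptor ectodomain at the surface (pDisplay). Fc alone served as control. Bound protein was detected by immunostaining, imaged by confocal microscopy and quantified per cell. n is total cells from 3–4 independent experiments. Means ± SEM, two-way ANOVA with Bonferroni post hoc.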

Another test deals with GABABR2. Briefly: Cell-surface binding assay, GABABR2-expressing HEK293T cells. The note with it: immunostaining, confocal, pDisplay vector, n=24.
Test [3] deals with Schaffer collateral synapses, acute hippocampal slices. Also noted: species or system mouse. The note with it: for paired-pulse ratio (PPR): 1 μM protein, first 2 stimuli at 20, 50 and 100 Hz. The method in brief:
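Acute mouse hippocampal slices were pre-incubated 90 min with or without 1 μM test protein (Fc tag removed), with or without 10 μM CGP54626. fEPSPs were recorded in CA1 stratum radiatum on Schaffer collateral stimulation. Input/output: 0.1 Hz, 30–150 μA. Bursts at 20, 50 and 100 Hz were normalized to the first response peak. PPR used the first two pulses. n is slices. Means ± SEM.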

Test [4] relates to cultured hippocampal mouse neurons (presynaptic strength). The test is described as follows: FM1-43 presynaptic vesicle recycling in cultured hippocampal neurons. It is filed as cell-based. Put shortly:
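Cultured mouse hippocampal neurons were loaded and unloaded with FM1–43 by a combined stimulation paradigm, before and after test protein (Fc tag enzymatically removed; dose series, 1 μM top). Presynaptic strength S = ΔF at individual boutons × density of FM+ boutons per image area. Antagonist arms were run with or without GABABR antagonist, normalized to control. N is independent experiments. Means ± SEM, one-way ANOVA with Tukey post hoc.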

Test [5] has as its target sushi 1 domain of GABABR1a (Homo sapiens, UniProt Q9UBS5). Briefly: Isothermal titration calorimetry. The class given is binding. As to conditions: ITC. The method in brief:
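Isothermal titration calorimetry was run between purified test protein and purified GABABR1a sushi 1 domain. Fc tags were enzymatically removed from both. The dissociation constant (KD) was derived from the titration.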

Test [6] deals with neurons lacking APP; App/Aplp1 dKO cultures (mEPSCs). Briefly: mEPSC recording in neurons lacking APP / App/Aplp1 dKO cultures. It is filed as cell-based, mouse.
Test [7] has as its system neurons lacking APP; App/Aplp1 dKO cultures (mIPSCs). The test is described as follows: mIPSC recording in neurons lacking APP / App/Aplp1 dKO cultures. It is filed as cell-based, mouse.
Test [8] relates to synaptic transmission and plasticity. The note with it: ref [16]–[19]; cited from earlier work.
The next test deals with GABABR1a sushi 1. Briefly: Biolayer interferometry, sAPPα binding to immobilized sushi peptides. The note with it: sAPPα Fc-tag enzymatically removed; immobilized Fc-tagged sushi peptides.
The next test relates to App KO mice. As to conditions: cited from earlier work.
Test [9] deals with sAPPα (Fc-tag enzymatically removed) (UniProt P05067-4 18-612). The test is described as follows: ITC. For orientation: In ITC the heat of successive injections is recorded.
Test [10] deals with sAPPα-Fc binding to GABABR1a-expressing HEK293T cells. The test is described as follows: Competition of sAPPα-Fc binding to GABABR1a-expressing HEK293T cells. The note with it: increasing concentrations of untagged sushi 1 peptide, excess; n=24-31.
Test [11] deals with B1. Briefly: ITC.
The mark [12] stands for this setting: 30 μM baclofen, App/Aplp1 dKO vs WT cultures.
Where [13] appears, read: 1 μM sAPPα, 90 min pre-incubation, 0.1 Hz, 30-150 μA.

On to `C[C@H](NC[C@H](O)CP(=O)(O)Cc1ccccc1)c1ccc(Cl)c(Cl)c1` [CGP55845, reference compound], for which, in [1] (CGP55845 5μM, 17mer 250 nM, n=16, N=3 (without CGP n=14, N=3)), the “effect of CGP55845 pretreatment on APP 17mer reduction of mEPSC frequency” value is reported as “blocks this effect”. Further, the “effect of CGP55845 pretreatment on sAPPα effect on mIPSC frequency” value in test [2] (CGP55845 5 μM, pretreatment) was “blocked by pretreatment”.

For the molecule “sAPPα-Fc: recombinant sAPPα with C-terminal Fc-tag from transfected HEK293T supernatants”, the “binding to GABABR1b-expressing cells” value in the test on GABABR1b is given as “not to GABABR1b-”. In addition, the “binding to GABABR2-expressing cells” value with GABABR2 is reported as “not to GABABR1b-, or GABABR2-, expressing cells”.

Take “sAPPβ: soluble APP ectodomain released by β-secretase”: the “effect on mEPSC frequency” value in test [1] is “similarly reduced mEPSC frequency”.

With `C[C@H](NC[C@H](O)CP(=O)(O)CC1CCCCC1)c1ccc(Cl)c(Cl)c1` [CGP54626, reference compound], the “effect of CGP54626 on sAPPα-mediated decrease in i/o slope” value in test [3] (CGP54626 10 μM, preincubation of slices) is given as “abolished the sAPPα-mediated decrease in the slope of the i/o curve”. Further, the “effect of CGP54626 on sAPPα-induced decrease of presynaptic strength” value in test [4] (CGP54626 10μM, N=8) was “occluded”.

Consider “sAPPαΔExD: sAPPα with deletion of the ExD”, for which the “paired-pulse ratio (PPR)” value in test [3] was “abolished the sAPPα-mediated effect”. In addition, the “effect on the i/o curve with ExD deletion” value in test [3] (sAPPαΔExD 1 μM) was “abolished the sAPPα-mediated effect on the i/o curve”. The “effect on mEPSC frequency” value in [1] is recorded as “had no effect”. In addition, in test [4] (sAPPαΔExD 1 μM, FM1-43), the “decrease of total presynaptic strength with ExD deletion” value is “not observed”. Moreover, the “effect on mIPSC frequency” value in [2] (acute application) was “not sAPPαΔExD, reduced mIPSC frequency”.

“residues 211–220: peptide of APP695 residues 211–220 (GGADTDYADG)”: in [5] (for ExD-AcD Fc-tag enzymatically removed), the “binding affinity to sushi 1 (in words)” value is “failed to bind sushi 1”.

As to `NCC(CC(=O)O)c1ccc(Cl)cc1` (stereo not drawn) [baclofen, reference compound], the “effect on mEPSC frequency in App/Aplp1 dKO cultures” value in test [6] (setting [12]) is “similarly reduced mEPSC and mIPSC frequency”. Further, the “reduction of mEPSC frequency” value in test [1] (30 μM baclofen, acute, n=14 cells) is 63 ± 5%. Also, the “effect on mIPSC frequency in App/Aplp1 dKO cultures” value in [7] (setting [12]) was “similarly reduced mEPSC and mIPSC frequency”. For the same molecule, the “reduction of mIPSC frequency” value in test [2] (30 μM baclofen, n=14 cells) turned out to be 62 ± 5%.

As a reminder, the Kd is the concentration at which binding is half-saturated. In the case of “sAPPα: soluble APP ectodomain released by α-secretase; purified recombinant protein”, the “paired-pulse ratio (PPR)” value in test [3] is on record as “increased PPR for each frequency”. Besides, in [3] (setting [13]), the “decrease of slope of the input/output (i/o) curve” value came out at 23% and the fEPSP amplitude result is given as “reduced fEPSP amplitude”. Also, in test [8], the “effect on LTP” value is “an enhancement of LTP” and the “effect on synaptic activity” value is recorded as “a reduction in synaptic activity”. Also, the “effect on mEPSC frequency in neurons lacking APP” value in [6] (sAPPα, neurons lacking APP) was “still reduced mEPSC and mIPSC frequency”. Moreover, the “effect on mEPSC frequency at 25 nM” value in [1] (25nM sAPPα) is reported as “already apparent at 25nM”. In addition, in test [1] (250 nM sAPPα (Fc-tag removed), acute), the “effect on mEPSC amplitude” value was “without affecting mEPSC amplitude”. Also, in test [1] (250 nM sAPPα (Fc-tag removed), acute, n=13 cells), the “reduction of mEPSC frequency” value is recorded as 39 ± 5%. Also, in the test with GABABR1a sushi 1, the “binding of sAPPα to sushi 1 (biolayer interferometry)” value was “sushi 1 peptide was sufficient for binding sAPPα”. Moreover, in test [7] (sAPPα, neurons lacking APP), the “effect on mIPSC frequency in neurons lacking APP” value is “still reduced mEPSC and mIPSC frequency”. The “reduction of total presynaptic strength (S = ΔF × D)” value in [4] (1 μM sAPPα, FM1-43 loading/unloading, n=8 experiments, P < 0.001) amounted to 57 ± 7%. Moreover, the “total presynaptic strength (S = ΔF × D), dose dependence” value in test [4] (FM1-43 loading/unloading, sAPPα Fc-tag enzymatically removed, N=5-8) was “decreased the total presynaptic strength”. In addition, in test [5] (read-out: dissociation constant (KD) for sAPPα-sushi 1, purified proteins, Fc-tag enzymatically removed from both), the Kd was found to be 431 nM. Besides, the “rescue of spine density defects” value in the test on App KO mice (ref [20]) is recorded as “sufficient to rescue synaptic defects in App KO mice, including defects in spine density”. Moreover, the “rescue of LTP defects” value in the test on App KO mice (ref [21], [22]) was “sufficient to rescue synaptic defects in App KO mice”. Moreover, in the test on App KO mice (ref [21]), the “rescue of spatial learning defects” value was “sufficient to rescue synaptic defects in App KO mice”. Moreover, the “reduction of mIPSC frequency” value in test [2] (250 nM sAPPα, n=13 cells) worked out at 44 ± 5%. In addition, in [2] (sAPPα, acute (250 nM)), the “reduction in mIPSC amplitude” value is given as 14%.

With B1, binding in test [9] was characterised by a dissociation constant (Kd) of 431 nM.

B2: sushi 1 peptide: sushi 1 domain of GABABR1a, recombinant (protein)
chain: TSEGCQIIHPPWEGGIRYRGLTRDQVKAINFLPVDYEIEYVCRGEREVVGPKVRKCLANGSWTDMDTPSRCVR
modifications: left off: Fc, end not stated, kept
Consider B2, for which the “blocking of sAPPα-Fc binding to GABABR1a-expressing cells” value in test [10] is listed as “blocked binding of sAPPα-Fc to GABABR1a-expressing cells”.

B3: APP 17mer peptide (APP695 204-220AA) (peptide, UniProt P05067-4 204-220, looked up)
peptide: DDSDVWWGGADTDYADG
The molecule B3 came in with a Kd in test [11] of 810 nM.

B4: sAPLP1: soluble APP-like protein 1, lacks a conserved ExD (protein)
chain: SLAGGSPGAAEAPGSAQVAGLCGRLTLHRDLRTGRWEPDPQRSRRCLRDPQRVLEYCRQMYPELQIARVEQATQAIPMERWCGGSRSGSCAHPHHQVVPFRCLPGEFVSEALLVPEGCRFLHQERMDQCESSTRRHQEAQEACSSQGLILHGSGMLLPCGSDRFRGVEYVCCPPPGTPDPSGTAVGDPSTRSWPPGSRVEGAEDEEEEESFPQPVDDYFVEPPQAEEEEETVPPPSSHTLAVVGKVTPTPRPTDGVDIYFGMPGEISEHEGFLRAKMDLEERRMRQINEVMREWAMADNQSKNLPKADRQALNEHFQSILQTLEEQVSGERQRLVETHATRVIALINDQRRAALEGFLAALQADPPQAERVLLALRRYLRAEQKEQRHTLRHYQHVAAVDPEKAQQMRFQVHTHLQVIEERVNQSLGLLDQNPHLAQELRPQIQELLHSEHLGPSELEAPAPGGSSEDKGGLQPPDSKDDTPMTLPKGSTEQDAASPEKEKMNPLEQYERKVNASVPRGFPFHSSEIQRDELAPAGTGVSRE
modifications: left off: Fc, end not stated, kept
For B4, the “effect on mEPSC frequency” value in [1] is “did not reduce mEPSC frequency”. For the same molecule, the “reduction in mIPSC frequency by sAPLP1” value in test [2] (sAPLP1, acute, n=17 cells, P < 0.05) is given as 17 ± 9%.

B5: APP 9mer peptide (APP695 residues 204-212) (peptide, UniProt P05067-4 204-212, looked up)
peptide: DDSDVWWGG
For B5, in [11], the affinity, expressed as Kd, was 2300 nM.
